The values below come from ChEMBL document CHEMBL1133934, “Metabolic stabilization of benzylidene ketal M(2) muscarinic receptor antagonists via halonaphthoic acid substitution” (Bioorg Med Chem Lett, 2001).

pKi: −log10 of the molar value.

Data set [1] has as its target T1, Muscarinic acetylcholine receptor M2 (Homo sapiens, UniProt P08172).
T1 sequence (P08172 whole entry): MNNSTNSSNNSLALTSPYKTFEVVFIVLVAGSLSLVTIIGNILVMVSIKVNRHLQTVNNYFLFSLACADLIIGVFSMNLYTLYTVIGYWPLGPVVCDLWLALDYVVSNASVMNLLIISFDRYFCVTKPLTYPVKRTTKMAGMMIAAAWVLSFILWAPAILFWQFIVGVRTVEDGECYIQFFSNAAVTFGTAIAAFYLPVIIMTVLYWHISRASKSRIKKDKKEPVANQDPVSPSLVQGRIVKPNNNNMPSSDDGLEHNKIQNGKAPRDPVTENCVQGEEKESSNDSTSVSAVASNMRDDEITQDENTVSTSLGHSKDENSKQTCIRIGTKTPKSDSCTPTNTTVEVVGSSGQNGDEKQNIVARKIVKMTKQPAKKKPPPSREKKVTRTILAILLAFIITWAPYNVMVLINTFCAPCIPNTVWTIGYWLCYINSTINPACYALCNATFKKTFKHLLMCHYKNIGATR
As to the kind of experiment: Antagonistic activity against muscarinic acetylcholine receptor M2. In kind it is functional. The procedure, abridged: (§1)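 Muscarinic receptor binding by a method described elsewhere; values are the mean of duplicates (SEM < 15%), each determination performed at least twice. Selectivity expressed as the ratio of M1 or M3 to M2 binding.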

Data set [2] in a line: Pharmacokinetic property at the dose of 10 mg/kg (20% HPbetaCD) concentration in rat (0 to 6 hr) p.o. As to conditions: in vivo, po.
The test system of the next data set is Rattus norvegicus. As to the kind of experiment: Percent of Acetylcholine (ACh) released above baseline in rat striatum at the dose of 10 mg/kg p.o. (0-2h). In kind it is functional. As to conditions: route oral. The procedure, abridged:
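Rats dosed orally at 10 mg/kg in 20% HPβCD; microdialysis of striatum measuring ACh release over the 2 h experiment. Stimulation judged against pre-injection baseline, significance p < 0.05 by Duncan's multiple range statistic.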

Data set [3] deals with T1, Muscarinic acetylcholine receptor M2. As to the kind of experiment: Antagonistic activity against Muscarinic acetylcholine receptor M2. It counts as functional. The method, boiled down:
as §1

Data set [4] concerns the target Muscarinic acetylcholine receptors; M2 & M3 (Homo sapiens) (UniProt P20309+P08172). As to the kind of experiment: Selectivity ratio of M3 muscarinic receptor to that of M2 muscarinic receptor. In kind it is protein assay. The method, boiled down:
as §1

Data set [5] addresses Muscarinic acetylcholine receptors; M1 & M2 (Homo sapiens) (UniProt P11229+P08172). As to the kind of experiment: Selectivity ratio of M1 muscarinic receptor to that of M2 muscarinic receptor. In kind it is protein assay. The method, boiled down: as §1

Chain of Muscarinic acetylcholine receptors; M1 & M2 (Homo sapiens) (P11229 whole entry, looked up, one chain of several): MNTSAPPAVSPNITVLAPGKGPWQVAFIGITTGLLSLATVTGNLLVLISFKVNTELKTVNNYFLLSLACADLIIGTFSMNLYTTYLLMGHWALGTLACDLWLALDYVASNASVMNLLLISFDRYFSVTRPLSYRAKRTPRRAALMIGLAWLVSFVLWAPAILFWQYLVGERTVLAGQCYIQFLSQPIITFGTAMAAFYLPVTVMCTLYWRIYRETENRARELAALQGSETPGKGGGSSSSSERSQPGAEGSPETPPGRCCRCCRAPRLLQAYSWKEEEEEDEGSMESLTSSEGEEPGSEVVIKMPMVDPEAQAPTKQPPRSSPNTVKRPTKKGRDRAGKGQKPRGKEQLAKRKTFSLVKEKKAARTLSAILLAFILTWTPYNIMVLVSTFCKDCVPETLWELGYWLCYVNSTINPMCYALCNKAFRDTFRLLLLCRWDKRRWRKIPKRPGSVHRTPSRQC
Chain of Muscarinic acetylcholine receptors; M2 & M3 (Homo sapiens) (P20309 whole entry, looked up, one chain of several): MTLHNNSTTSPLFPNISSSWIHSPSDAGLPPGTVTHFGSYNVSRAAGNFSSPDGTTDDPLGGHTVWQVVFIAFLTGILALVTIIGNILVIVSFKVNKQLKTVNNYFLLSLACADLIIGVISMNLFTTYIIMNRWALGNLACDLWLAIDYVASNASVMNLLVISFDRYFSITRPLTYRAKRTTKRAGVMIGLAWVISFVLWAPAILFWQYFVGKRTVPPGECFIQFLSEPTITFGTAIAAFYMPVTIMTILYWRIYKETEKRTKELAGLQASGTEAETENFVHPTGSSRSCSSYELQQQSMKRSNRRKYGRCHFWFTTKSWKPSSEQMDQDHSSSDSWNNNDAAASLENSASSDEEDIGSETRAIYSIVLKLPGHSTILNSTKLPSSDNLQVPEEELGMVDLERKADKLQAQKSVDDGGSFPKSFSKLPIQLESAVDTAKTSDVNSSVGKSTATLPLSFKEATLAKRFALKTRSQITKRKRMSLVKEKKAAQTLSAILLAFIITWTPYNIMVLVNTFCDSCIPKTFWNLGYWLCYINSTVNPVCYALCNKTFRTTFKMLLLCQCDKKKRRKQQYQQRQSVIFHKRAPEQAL

Broadly, the pKi is −log10 of the Ki, conventionally taken in molar units. A high value points to a low Ki. Usually AUC stands for concentration integrated over time. For `COc1ccc(S(=O)(=O)c2ccc(C3(C4CCN(C5CCN(C(=O)c6cccc7c(F)cccc67)CC5)CC4)OCCO3)cc2)cc1`, in data set [1], the pKi is 9.70. Besides, in data set [2], the AUC at 6 h was found to be 130 ng·h/mL. Moreover, in the data set with Rattus norvegicus, the MD was 140%.
Take `COc1ccc(S(=O)(=O)c2ccc(C3(C4CCN(C5CCN(C(=O)c6cccc7c(F)ccc(F)c67)CC5)CC4)OCCO3)cc2)cc1`: the pKi in data set [3] was 9.54. In the data set on Rattus norvegicus, the MD came to 120%.
As to `COc1ccc(S(=O)(=O)c2ccc(C3(C4CCN(C5CCN(C(=O)c6cccc7ccc(F)cc67)CC5)CC4)OCCO3)cc2)cc1`, the pKi in data set [1] was 8.92.
On the same count and under the same terms, in the case of `COc1ccc(S(=O)(=O)c2ccc(C3(C4CCN(C5CCN(C(=O)c6cccc7ccccc67)CC5)CC4)OCCO3)cc2)cc1` it was 9.85; in that of `COc1ccc(S(=O)(=O)c2ccc(C3(C4CCN(C5CCN(C(=O)c6cccc7cc(Cl)ccc67)CC5)CC4)OCCO3)cc2)cc1`, 8.85.
Still for that read-out and setting: in the case of `COc1ccc(S(=O)(=O)c2ccc(C3(C4CCN(C5CCN(C(=O)c6cccc7cc(F)ccc67)CC5)CC4)OCCO3)cc2)cc1` it was 9.09.
Take `CCCS(=O)(=O)N1CCC(N2CCC(C3(c4ccc(S(=O)(=O)c5ccc(OC)cc5)cc4)OCCO3)CC2)CC1`: the pKi in data set [3] is 7.48. Besides, the Selectivity ratio in data set [4] was 25.3; in data set [5], 18.3.
Regarding `COc1ccc(S(=O)(=O)c2ccc(C3(C4CCN(C5CCN(C(=O)c6cccc7cccc(F)c67)CC5)CC4)OCCO3)cc2)cc1`, the pKi in data set [3] was 9.00.
On to `CCCS(=O)(=O)N1CCC(N2CCC(C3(c4ccc(S(=O)(=O)c5ccc6c(c5)OCO6)cc4)OCCO3)CC2)CC1`, for which the Selectivity ratio in data set [4] came out at 93; in data set [5], 102.
In turn, `COc1ccc(S(=O)(=O)c2ccc(C3(C4CCN(C5CCN(C(=O)c6ccc(F)c7ccccc67)CC5)CC4)OCCO3)cc2)cc1` gave a pKi in data set [1] of 9.29. Also, the MD in the data set on Rattus norvegicus is 180%.
Molecule `COc1ccc(S(=O)(=O)c2ccc(C3(C4CCN(C5CCN(C(=O)c6cccc7c(Br)cccc67)CC5)CC4)OCCO3)cc2)cc1` gave a pKi in data set [1] of 9.29. In data set [2], this molecule displayed an AUC at 6 h of 702 ng·h/mL. The MD with Rattus norvegicus is recorded as 125%.
In data set [3], `COc1ccc(S(=O)(=O)c2ccc(C3(C4CCN(C5CCN(C(=O)c6cccc7c(F)cc(F)cc67)CC5)CC4)OCCO3)cc2)cc1` had a pKi of 9.64. The AUC at 6 h in data set [2] is 367 ng·h/mL. For the same molecule, the MD in the data set on Rattus norvegicus was determined as 133%.
